Measured values taken from ChEMBL document CHEMBL1141691, “Synthesis and antibacterial activity of the C-7 side chain of 3-aminoquinazolinediones” (Bioorg Med Chem Lett, 2008).
In brackets after ≈: the same amount, converted by molar mass.

system: Escherichia coli; assay: Antibacterial activity against wild-type Escherichia coli MC4100 by microbroth dilution susceptibility assay; assay type: functional
Summary of the method: (§1)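 MIC determined by standard broth microdilution following CLSI (formerly NCCLS) guidelines. Value is the lowest concentration inhibiting bacterial growth.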

Going from Cc1c(N2CCC(N)C2)c(F)cc2c(=O)n(N)c(=O)n(C3CC3)c12 (centres undefined) to Cc1c(N2CCC(CN)C2)c(F)cc2c(=O)n(N)c(=O)n(C3CC3)c12 (centres undefined), the MIC rises from 1 µg/mL (≈ 3 µM) to 2 µg/mL (≈ 5.76 µM) (2-fold).

Compared with Cc1c(N2CC[C@@H]([C@H](C)N)C2)c(F)cc2c(=O)n(N)c(=O)n(C3CC3)c12, Cc1c(N2CC[C@H]([C@H](C)N)C2)c(F)cc2c(=O)n(N)c(=O)n(C3CC3)c12 is 8-fold higher in MIC: 0.5 µg/mL (≈ 1.38 µM) for the first, 4 µg/mL (≈ 11.1 µM) for the second.

First: CN[C@@H](C)[C@@H]1CCN(c2c(F)cc3c(=O)n(N)c(=O)n(C4CC4)c3c2C)C1
Second: CCN[C@@H](C)[C@@H]1CCN(c2c(F)cc3c(=O)n(N)c(=O)n(C4CC4)c3c2C)C1
The MIC of the first is 2-fold lower: 4 µg/mL (≈ 10.7 µM) for the first, 8 µg/mL (≈ 20.5 µM) for the second.

Going from Cc1c(N2CCC(C(C)N)C2)c(F)cc2c(=O)n(N)c(=O)n(C3CC3)c12 (centres undefined) to Cc1c(N2CC[C@H]([C@@H](C)N)C2)c(F)cc2c(=O)n(N)c(=O)n(C3CC3)c12, the MIC falls from 4 µg/mL (≈ 11.1 µM) to 2 µg/mL (≈ 5.53 µM) (2-fold).

Molecule Cc1c(N2CCC(C(C)(C)N)C2)c(F)cc2c(=O)n(N)c(=O)n(C3CC3)c12 (centres undefined) has an MIC of 16 µg/mL (≈ 42.6 µM).

system: Escherichia coli; assay: Antibacterial activity against TolC knock-out Escherichia coli by microbroth dilution susceptibility assay; assay type: functional; summary of the method: as §1

First: Cc1c(N2CCC(N)C2)c(F)cc2c(=O)n(N)c(=O)n(C3CC3)c12 (centres undefined)
Second: Cc1c(N2CCC(CN)C2)c(F)cc2c(=O)n(N)c(=O)n(C3CC3)c12 (centres undefined)
The MIC of the first is 1.9-fold higher: 0.25 µg/mL (≈ 0.75 µM) for the first, 0.13 µg/mL (≈ 0.374 µM) for the second.

Going from Cc1c(N2CC[C@@H]([C@H](C)N)C2)c(F)cc2c(=O)n(N)c(=O)n(C3CC3)c12 to Cc1c(N2CC[C@H]([C@H](C)N)C2)c(F)cc2c(=O)n(N)c(=O)n(C3CC3)c12, the MIC rises from 0.03 µg/mL (≈ 0.083 µM) to 0.13 µg/mL (≈ 0.36 µM) (4.3-fold).

First: CN[C@@H](C)[C@@H]1CCN(c2c(F)cc3c(=O)n(N)c(=O)n(C4CC4)c3c2C)C1
Second: CCN[C@@H](C)[C@@H]1CCN(c2c(F)cc3c(=O)n(N)c(=O)n(C4CC4)c3c2C)C1
The MIC of the first is 4.3-fold lower: 0.03 µg/mL (≈ 0.0799 µM) for the first, 0.13 µg/mL (≈ 0.334 µM) for the second.

Compared with Cc1c(N2CCC(C(C)N)C2)c(F)cc2c(=O)n(N)c(=O)n(C3CC3)c12 (centres undefined), Cc1c(N2CC[C@H]([C@@H](C)N)C2)c(F)cc2c(=O)n(N)c(=O)n(C3CC3)c12 is 1.9-fold lower in MIC: 0.25 µg/mL (≈ 0.692 µM) for the first, 0.13 µg/mL (≈ 0.36 µM) for the second.

With Cc1c(N2CCC(C(C)(C)N)C2)c(F)cc2c(=O)n(N)c(=O)n(C3CC3)c12 (centres undefined) the MIC was 0.25 µg/mL (≈ 0.666 µM).

system: Enterococcus faecalis; assay: Antibacterial activity against Enterococcus faecalis MGH-2 by microbroth dilution susceptibility assay; assay type: functional; summary of the method: as §1

First: Cc1c(N2CCC(N)C2)c(F)cc2c(=O)n(N)c(=O)n(C3CC3)c12 (centres undefined)
Second: Cc1c(N2CCC(CN)C2)c(F)cc2c(=O)n(N)c(=O)n(C3CC3)c12 (centres undefined)
The MIC of the first is 16-fold higher: 8 µg/mL (≈ 24 µM) for the first, 0.5 µg/mL (≈ 1.44 µM) for the second.

First: Cc1c(N2CC[C@@H]([C@H](C)N)C2)c(F)cc2c(=O)n(N)c(=O)n(C3CC3)c12
Second: Cc1c(N2CC[C@H]([C@H](C)N)C2)c(F)cc2c(=O)n(N)c(=O)n(C3CC3)c12
The MIC of the first is 33-fold lower: 0.06 µg/mL (≈ 0.166 µM) for the first, 2 µg/mL (≈ 5.53 µM) for the second.

Going from CN[C@@H](C)[C@@H]1CCN(c2c(F)cc3c(=O)n(N)c(=O)n(C4CC4)c3c2C)C1 to CCN[C@@H](C)[C@@H]1CCN(c2c(F)cc3c(=O)n(N)c(=O)n(C4CC4)c3c2C)C1, the MIC rises from 0.13 µg/mL (≈ 0.346 µM) to 0.25 µg/mL (≈ 0.642 µM) (1.9-fold).

Compared with Cc1c(N2CCC(C(C)N)C2)c(F)cc2c(=O)n(N)c(=O)n(C3CC3)c12 (centres undefined), Cc1c(N2CC[C@H]([C@@H](C)N)C2)c(F)cc2c(=O)n(N)c(=O)n(C3CC3)c12 is 4-fold lower in MIC: 1 µg/mL (≈ 2.77 µM) for the first, 0.25 µg/mL (≈ 0.692 µM) for the second.

Molecule Cc1c(N2CCC(C(C)(C)N)C2)c(F)cc2c(=O)n(N)c(=O)n(C3CC3)c12 (centres undefined) has an MIC of 2 µg/mL (≈ 5.33 µM).

system: Staphylococcus aureus; assay: Antibacterial activity against Staphylococcus aureus 29213 by microbroth dilution susceptibility assay; assay type: functional; summary of the method: as §1

Compared with Cc1c(N2CCC(N)C2)c(F)cc2c(=O)n(N)c(=O)n(C3CC3)c12 (centres undefined), Cc1c(N2CCC(CN)C2)c(F)cc2c(=O)n(N)c(=O)n(C3CC3)c12 (centres undefined) is 16-fold lower in MIC: 8 µg/mL (≈ 24 µM) for the first, 0.5 µg/mL (≈ 1.44 µM) for the second.

Compared with Cc1c(N2CC[C@@H]([C@H](C)N)C2)c(F)cc2c(=O)n(N)c(=O)n(C3CC3)c12, Cc1c(N2CC[C@H]([C@H](C)N)C2)c(F)cc2c(=O)n(N)c(=O)n(C3CC3)c12 is 15-fold higher in MIC: 0.13 µg/mL (≈ 0.36 µM) for the first, 2 µg/mL (≈ 5.53 µM) for the second.

CN[C@@H](C)[C@@H]1CCN(c2c(F)cc3c(=O)n(N)c(=O)n(C4CC4)c3c2C)C1 and CCN[C@@H](C)[C@@H]1CCN(c2c(F)cc3c(=O)n(N)c(=O)n(C4CC4)c3c2C)C1 are the same in MIC: 0.5 µg/mL (≈ 1.33 µM) for the first, 0.5 µg/mL (≈ 1.28 µM) for the second.

Compared with Cc1c(N2CCC(C(C)N)C2)c(F)cc2c(=O)n(N)c(=O)n(C3CC3)c12 (centres undefined), Cc1c(N2CC[C@H]([C@@H](C)N)C2)c(F)cc2c(=O)n(N)c(=O)n(C3CC3)c12 is 2-fold higher in MIC: 0.5 µg/mL (≈ 1.38 µM) for the first, 1 µg/mL (≈ 2.77 µM) for the second.

Work on Cc1c(N2CCC(C(C)(C)N)C2)c(F)cc2c(=O)n(N)c(=O)n(C3CC3)c12 (centres undefined) yielded an MIC of 1 µg/mL (≈ 2.66 µM).

system: Streptococcus pyogenes; assay: Antibacterial activity against Streptococcus pyogenes C203 by microbroth dilution susceptibility assay; assay type: functional; summary of the method: as §1

First: Cc1c(N2CCC(N)C2)c(F)cc2c(=O)n(N)c(=O)n(C3CC3)c12 (centres undefined)
Second: Cc1c(N2CCC(CN)C2)c(F)cc2c(=O)n(N)c(=O)n(C3CC3)c12 (centres undefined)
The MIC of the first is 17-fold higher: 1 µg/mL (≈ 3 µM) for the first, 0.06 µg/mL (≈ 0.173 µM) for the second.

Going from Cc1c(N2CC[C@@H]([C@H](C)N)C2)c(F)cc2c(=O)n(N)c(=O)n(C3CC3)c12 to Cc1c(N2CC[C@H]([C@H](C)N)C2)c(F)cc2c(=O)n(N)c(=O)n(C3CC3)c12, the MIC rises from 0.015 µg/mL (≈ 0.0415 µM) to 0.5 µg/mL (≈ 1.38 µM) (33-fold).

Going from CN[C@@H](C)[C@@H]1CCN(c2c(F)cc3c(=O)n(N)c(=O)n(C4CC4)c3c2C)C1 to CCN[C@@H](C)[C@@H]1CCN(c2c(F)cc3c(=O)n(N)c(=O)n(C4CC4)c3c2C)C1, the MIC rises from 0.015 µg/mL (≈ 0.04 µM) to 0.13 µg/mL (≈ 0.334 µM) (8.7-fold).

Going from Cc1c(N2CCC(C(C)N)C2)c(F)cc2c(=O)n(N)c(=O)n(C3CC3)c12 (centres undefined) to Cc1c(N2CC[C@H]([C@@H](C)N)C2)c(F)cc2c(=O)n(N)c(=O)n(C3CC3)c12, the MIC rises from 0.03 µg/mL (≈ 0.083 µM) to 0.25 µg/mL (≈ 0.692 µM) (8.3-fold).

In the case of Cc1c(N2CCC(C(C)(C)N)C2)c(F)cc2c(=O)n(N)c(=O)n(C3CC3)c12 (centres undefined), the MIC is reported as 0.125 µg/mL (≈ 0.333 µM).

system: not listed separately; assay: Inhibition of Escherichia coli DNA gyrase

First: Cc1c(N2CCC(N)C2)c(F)cc2c(=O)n(N)c(=O)n(C3CC3)c12 (centres undefined)
Second: Cc1c(N2CCC(CN)C2)c(F)cc2c(=O)n(N)c(=O)n(C3CC3)c12 (centres undefined)
The IC50 of the first is 2-fold lower: 200 nM for the first, 400 nM for the second.

Going from Cc1c(N2CC[C@@H]([C@H](C)N)C2)c(F)cc2c(=O)n(N)c(=O)n(C3CC3)c12 to Cc1c(N2CC[C@H]([C@H](C)N)C2)c(F)cc2c(=O)n(N)c(=O)n(C3CC3)c12, the IC50 rises from 200 nM to 600 nM (3-fold). The first is the more potent here.

Compared with CN[C@@H](C)[C@@H]1CCN(c2c(F)cc3c(=O)n(N)c(=O)n(C4CC4)c3c2C)C1, CCN[C@@H](C)[C@@H]1CCN(c2c(F)cc3c(=O)n(N)c(=O)n(C4CC4)c3c2C)C1 is 4.5-fold higher in IC50: 200 nM for the first, 900 nM for the second. The first is the more potent here.

Cc1c(N2CCC(C(C)N)C2)c(F)cc2c(=O)n(N)c(=O)n(C3CC3)c12 (centres undefined) and Cc1c(N2CC[C@H]([C@@H](C)N)C2)c(F)cc2c(=O)n(N)c(=O)n(C3CC3)c12 are within 1.5-fold of each other in IC50: 600 nM for the first, 800 nM for the second.

With Cc1c(N2CCC(C(C)(C)N)C2)c(F)cc2c(=O)n(N)c(=O)n(C3CC3)c12 (centres undefined) the IC50 was 1600 nM.
